# Peptide text beside a SMILES is read from it. * marks the point of attachment. Cbz = O=C(OCc1ccccc1)*
# Assays:
# [1] = Cytotoxicity against human IPC227F cells after 48 hrs using Hoechst 33342 dye-based fluorescence microplate reader; assay type: functional, cell-based
# Method in brief: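 Attached IPC227F human ocular melanoma cells were seeded and grown 24 h at 37 °C, 5% CO2, in DMEM with 10% fetal calf serum. Cells were then given fresh medium with increasing drug concentrations from DMSO stocks (DMSO final 0.025%) for 48 h, PBS-washed and frozen at -80 °C. Hoechst 33342 staining followed at room temperature in the dark. Fluorescence was read at 360/460 nm, survival was expressed as % of untreated control, and IC50 determined.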
# [2] = Ratio of drug level in tumor to blood in mouse; assay type: ADME, organism-based
# [3] = Drug uptake in tumor of mouse xenografted with mouse B16 cells after 6 hrs; assay type: ADME, Neoplasm; settings: in vivo
# [4] = Drug uptake in tumor of mouse xenografted with mouse B16 cells assessed per gram of tissue after 15 mins; assay type: ADME, Neoplasm; settings: in vivo, 0.25 h
# [5] = Drug uptake in tumor of mouse xenografted with mouse B16 cells assessed per gram of tissue after 3 hrs; assay type: ADME, Neoplasm; settings: in vivo
# [6] = Drug uptake in tumor of mouse xenografted with mouse B16 cells assessed per gram of tissue after 72 hrs; assay type: ADME, Neoplasm; settings: in vivo
SMILES,IC50 [1] [µM],other results
CCCN(CCC)CCNC(=O)c1ccc(C(=O)N[C@@H](CC(C)C)C(=O)N[C@@H](CC(C)C)C(=O)N[C@H](C=O)CC(C)C)cc1,0.71,
CCN(CC)CCNC(=O)c1ccc(C(=O)N[C@@H](Cc2ccccc2)C(=O)N[C@@H](CC(C)C)C(=O)N[C@H](C=O)CC(C)C)cc1,11.9,
CCN(CC)CCNC(=O)c1ccc(C(=O)N[C@@H](CC(C)C)C(=O)N[C@@H](CC(C)C)C(=O)N[C@H](C=O)CC(C)C)cc1,0.64,
CCCN(CCC)CCCCNC(=O)c1ccc(C(=O)N[C@@H](CC(C)C)C(=O)N[C@@H](CC(C)C)C(=O)N[C@H](C=O)CC(C)C)cc1,4.18,
CCN(CC)CCNC(=O)c1ccc(C(=O)N[C@@H](CC(C)C)C(=O)N[C@@H](CC(C)C)C(=O)N[C@H](C=O)CC(C)C)c([125I])c1,,Kp [2]: ≥ 1; Drug uptake [3]: 1.2%; Drug uptake [4]: 2.7%; Drug uptake [5]: 1.2%
CCN(CC)CCNC(=O)c1ccc(C(=O)N[C@@H](Cc2ccccc2)C(=O)N[C@@H](CC(C)C)C(=O)N[C@H](/C=C/S(C)(=O)=O)CC(C)C)cc1,120,
CCN(CC)CCNC(=O)c1ccc(C(=O)N[C@@H](Cc2ccccc2)C(=O)N[C@H](/C=C/S(C)(=O)=O)CC(C)C)cc1,94.5,
CCN(CC)CCNC(=O)c1ccc(C(=O)N[C@@H](Cc2ccccc2)C(=O)N[C@H](C=O)CC(C)C)cc1,20.9,
CCN(CC)CCNC(=O)c1ccc(C(=O)N[C@@H](CC(C)C)C(=O)N[C@@H](CC(C)C)C(=O)N[C@H](/C=C/S(C)(=O)=O)CC(C)C)cc1,28.7,
CCCN(CCC)CCCCNC(=O)c1ccc([125I])cc1,,Drug uptake [6]: 3.2%
CC(C)C[C@@H](C=O)NC(=O)[C@H](CC(C)C)NC(=O)[C@H](CC(C)C)NC(=O)OCc1ccccc1 [MG-132] (Cbz-Leu-Leu-Leu-aldehyde),0.077,

# From ChEMBL document CHEMBL1909632, “New aldehyde and vinylsulfone proteasome inhibitors for targeted melanoma therapy” (Eur J Med Chem, 2011)
